Experimental data reported in ChEMBL document CHEMBL4011603, “Synthesis of clarithromycin ketolides chemically modified at the unreactive C10-methyl group” (2017).
≈ marks a conversion by molar mass, not a printed value.

Experiments:
Staphylococcus aureus [1] = test: Antibacterial activity against Staphylococcus aureus ATCC 29213 by broth microdilution method; type: functional
Summary of the method: (§1)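 Standard broth microdilution; the endpoint is the minimal inhibitory concentration, reported in μg/mL. Clarithromycin is the reference macrolide. Strains are respiratory-pathogen isolates of S. pneumoniae and S. aureus.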

Staphylococcus aureus [2] = test: Antibacterial activity against macrolide-resistant Staphylococcus aureus BAA976 expressing mef gene by broth microdilution method; type: functional
Summary of the method: (§2)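 Standard broth microdilution for MIC against respiratory-pathogen strains, reported in μg/mL, with clarithromycin included as the reference macrolide.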

Streptococcus pneumoniae [3] = test: Antibacterial activity against macrolide-resistant Streptococcus pneumoniae BAA1402 expressing mef gene by broth microdilution method; type: functional; summary of the method: as §2
Streptococcus pneumoniae [4] = test: Antibacterial activity against macrolides/lincosamides/streptogramines resistant Streptococcus pneumoniae 3914 by broth microdilution method; type: functional; summary of the method: as §2
Staphylococcus aureus [5] = test: Antibacterial activity against inducibly macrolides/lincosamides/streptogramines-resistant Staphylococcus aureus BAA977 expressing erm gene by broth microdilution method; type: functional; summary of the method: as §2
Streptococcus pneumoniae [6] = test: Antibacterial activity against Streptococcus pneumoniae ATCC 4961 by broth microdilution method; type: functional; summary of the method: as §1
Staphylococcus aureus [7] = test: Antibacterial activity against constitutively macrolides/lincosamides/streptogramines-resistant Staphylococcus aureus ND048910 expressing erm gene by broth microdilution method; type: functional; summary of the method: as §2
Streptococcus pneumoniae [8] = test: Antibacterial activity against macrolides/lincosamides/streptogramines-resistant Streptococcus pneumoniae BAA1407 expressing mef and erm genes by broth microdilution method

Row | SMILES | MIC (Staphylococcus aureus [1]) [µg/mL] | MIC (Staphylococcus aureus [2]) [µg/mL] | MIC (Streptococcus pneumoniae [3]) [µg/mL] | MIC (Streptococcus pneumoniae [4]) [µg/mL] | MIC (Staphylococcus aureus [5]) [µg/mL] | MIC (Streptococcus pneumoniae [6]) [µg/mL] | MIC (Staphylococcus aureus [7]) [µg/mL] | MIC (Streptococcus pneumoniae [8]) [µg/mL]
1 | CC[C@H]1OC(=O)[C@H](C)C(=O)[C@H](C)[C@@H](O[C@@H]2O[C@H](C)C[C@H](N(C)C)[C@H]2OC(C)=O)[C@](C)(OC)C[C@@H](C)C(=O)[C@]2(CC=NN2)[C@H]2NC(=O)O[C@]12C | 2 (≈ 2.88 µM) | 2 (≈ 2.88 µM) | 0.25 (≈ 0.36 µM) | 16 (≈ 23 µM) | 2 (≈ 2.88 µM) | 0.06 (≈ 0.0864 µM) | > 128 | 64 (≈ 92.1 µM)
2 | CC[C@H]1OC(=O)[C@H](C)C(=O)[C@H](C)[C@@H](O[C@@H]2O[C@H](C)C[C@H](N(C)C)[C@H]2O)[C@](C)(OC)C[C@@H](C)C(=O)[C@H](CNCc2ccccc2)[C@H]2N(C)C(=O)O[C@]12C | 16 (≈ 21.9 µM) | 32 (≈ 43.7 µM) | 1 (≈ 1.37 µM) | < 128 | 16 (≈ 21.9 µM) | 0.25 (≈ 0.342 µM) | > 64 | 64 (≈ 87.4 µM)
3 | CC[C@H]1OC(=O)[C@H](C)C(=O)[C@H](C)[C@@H](O[C@@H]2O[C@H](C)C[C@H](N(C)C)[C@H]2OC(C)=O)[C@](C)(OC)C[C@@H](C)C(=O)[C@H](CNCc2ccccc2)[C@H]2NC(=O)O[C@@]21C | 0.25 (≈ 0.329 µM) | 0.5 (≈ 0.658 µM) | < 0.0072 | 64 (≈ 84.2 µM) | 1 (≈ 1.32 µM) | < 0.007 | > 64 | 
4 | CCOC(=O)C(C[C@H]1C(=O)[C@H](C)C[C@@](C)(OC)[C@H](O[C@@H]2O[C@H](C)C[C@H](N(C)C)[C@H]2OC(C)=O)[C@@H](C)C(=O)[C@@H](C)C(=O)O[C@H](CC)[C@@]2(C)OC(=O)N[C@H]12)C(=O)OCC | 0.25 (≈ 0.308 µM) | 0.5 (≈ 0.615 µM) | 0.125 (≈ 0.154 µM) | 4 (≈ 4.92 µM) | 0.5 (≈ 0.615 µM) | 0.06 (≈ 0.0738 µM) | > 128 | 128 (≈ 157 µM)
5 | C=C1C(=O)[C@H](C)C[C@@](C)(OC)[C@H](O[C@@H]2O[C@H](C)C[C@H](N(C)C)[C@H]2OC(C)=O)[C@@H](C)C(=O)[C@@H](C)C(=O)O[C@H](CC)[C@@]2(C)OC(=O)N(Cc3ccccc3)[C@H]12 | 1 (≈ 1.35 µM) | 2 (≈ 2.69 µM) | 0.125 (≈ 0.168 µM) | 2 (≈ 2.69 µM) | 2 (≈ 2.69 µM) | < 0.07 | 64 (≈ 86.1 µM) | 64 (≈ 86.1 µM)
6 | CC[C@H]1OC(=O)[C@H](C)C(=O)[C@H](C)[C@@H](O[C@@H]2O[C@H](C)C[C@H](N(C)C)[C@H]2OC(C)=O)[C@](C)(OC)C[C@@H](C)C(=O)[C@H](CNCc2cccnc2)[C@H]2NC(=O)O[C@@]21C | 1 (≈ 1.31 µM) | 2 (≈ 2.63 µM) | 0.06 (≈ 0.0789 µM) | 4 (≈ 5.26 µM) | 4 (≈ 5.26 µM) | 0.015 (≈ 0.0197 µM) | > 64 | 64 (≈ 84.1 µM)
7 | CC[C@H]1OC(=O)[C@H](C)[C@@H](O)[C@H](C)[C@@H](O[C@@H]2O[C@H](C)C[C@H](N(C)C)[C@H]2OC(C)=O)[C@](C)(OC)C[C@@H](C)C(=O)/C(Cc2ccccc2)=C/[C@]1(C)O | 16 (≈ 23.2 µM) | 16 (≈ 23.2 µM) | 0.5 (≈ 0.725 µM) | 64 (≈ 92.8 µM) | 32 (≈ 46.4 µM) | 0.25 (≈ 0.362 µM) | > 64 | > 64
8 | C=C1C(=O)[C@H](C)C[C@@](C)(OC)[C@H](O[C@@H]2O[C@H](C)C[C@H](N(C)C)[C@H]2OC(C)=O)[C@@H](C)C(=O)[C@@H](C)C(=O)O[C@H](CC)[C@@]2(C)OC(=O)N[C@H]12 | 32 (≈ 49 µM) | 64 (≈ 98 µM) | 2 (≈ 3.06 µM) | 128 (≈ 196 µM) | 64 (≈ 98 µM) | 1 (≈ 1.53 µM) | > 64 | > 64
9 | CC[C@H]1OC(=O)[C@H](C)[C@@H](O[C@H]2C[C@@](C)(OC)[C@@H](O)[C@H](C)O2)[C@H](C)[C@@H](O[C@@H]2O[C@H](C)C[C@H](N(C)C)[C@H]2O)[C@](C)(OC)C[C@@H](C)C(=O)[C@H](C)[C@@H](O)[C@]1(C)O [CLARITHROMYCIN] | 0.125 (≈ 0.167 µM) | 64 (≈ 85.6 µM) | 2 (≈ 2.67 µM) | > 16 | > 64 | 0.015 (≈ 0.0201 µM) | > 64 | > 8
